As a reminder, the IC50 is the concentration that inhibits the measured activity by half. A low value points to greater potency.

The values that follow come from paper PMC12679438 (RSC Advances, 2025).

pIC50: −log10 of the molar value. “Also recorded” adds a separate entry of the source. Read-outs that look alike come from different tables or passages of the source.

In one series the test system is A549. The series can be described thus: MTS cytotoxicity assay, 72 h, A549. Type of series: cell-based, human. The following applies: read-out: IC50 A549. In a few lines: (§1)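 Human lines were kept at 37 °C, 5% CO2 in recommended medium plus 10% FCS, penicillin–streptomycin, 2 mM glutamine, 1 mM bicarbonate, 1 mM pyruvate and 20 mM HEPES, and were mycoplasma-tested biweekly. Cells were exposed to test compound for 72 h on a robotic screening platform, then read by MTS. DMSO-treated cells were the negative control. IC50 came from dose–response curves, mean of ≥6 replicates.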

For another series, the system named is HCT116. Kind of series: MTS cytotoxicity assay, 72 h, HCT116. Type of series: cell-based, human. Particulars: read-out: IC50 HCT116. In a few lines:
as §1

The test system of a further series is HCT116-p53. Kind of series: MTS cytotoxicity assay, 72 h, HCT116-p53. Type of series: cell-based, human. In short, it runs like this: as §1
On the technique in general: Formazan colour is commonly taken as a measure of viable cells.

The subject of a further series is U2OS. Kind of series: MTS cytotoxicity assay, 72 h, U2OS. Type of series: cell-based, human. In a few lines:
as §1

The next series concerns RAMOS. Kind of series: MTS cytotoxicity assay, 72 h, RAMOS. Type of series: cell-based, human. In short, it runs like this: as §1
The test system of another series is K562. Kind of series: MTS cytotoxicity assay, 72 h, K562. Type of series: cell-based, human. The following applies: read-out: IC50 K562. In a few lines:
as §1

The subject of the next series is Jurkat. The series can be described thus: MTS cytotoxicity assay, 72 h, Jurkat. Type of series: cell-based, human. In short, it runs like this: as §1
The next series deals with CCRF-CEM. Kind of series: MTS cytotoxicity assay, 72 h, CCRF-CEM. Type of series: cell-based, human. In a few lines:
as §1

The subject of another series is BJ. The series can be described thus: MTS cytotoxicity assay, 72 h, BJ fibroblasts. Type of series: cell-based, human. In short, it runs like this: as §1
A further series concerns MRC-5. The series can be described thus: MTS cytotoxicity assay, 72 h, MRC-5 fibroblasts. Type of series: cell-based, human. The following applies: read-out: IC50 MRC-5. In short, it runs like this:
as §1

A further series concerns the target Recombinant BTK (Homo sapiens, UniProt Q06187). Kind of series: In vitro biochemical kinase assay.
For series [1], the system named is panel of human cell lines. The series can be described thus: MTS cytotoxicity assay, statements over groups of cell lines of the panel. Type of series: cell-based. Particulars: for pIC50: Homo sapiens, 72 h, read-out: IC50 across all tested cell lines; for IC50 / cytotoxicity in fibroblast cells: non-cancerous fibroblasts (BJ, MRC-5), stated together in the text. In a few lines:
as §1

Test in series [2]: as above
Type of series: cell-based, human. Particulars: human. In a few lines: as §1

The target of the next series is T1, Recombinant ITK (Homo sapiens, UniProt Q08881).
T1 sequence (Q08881 1-620): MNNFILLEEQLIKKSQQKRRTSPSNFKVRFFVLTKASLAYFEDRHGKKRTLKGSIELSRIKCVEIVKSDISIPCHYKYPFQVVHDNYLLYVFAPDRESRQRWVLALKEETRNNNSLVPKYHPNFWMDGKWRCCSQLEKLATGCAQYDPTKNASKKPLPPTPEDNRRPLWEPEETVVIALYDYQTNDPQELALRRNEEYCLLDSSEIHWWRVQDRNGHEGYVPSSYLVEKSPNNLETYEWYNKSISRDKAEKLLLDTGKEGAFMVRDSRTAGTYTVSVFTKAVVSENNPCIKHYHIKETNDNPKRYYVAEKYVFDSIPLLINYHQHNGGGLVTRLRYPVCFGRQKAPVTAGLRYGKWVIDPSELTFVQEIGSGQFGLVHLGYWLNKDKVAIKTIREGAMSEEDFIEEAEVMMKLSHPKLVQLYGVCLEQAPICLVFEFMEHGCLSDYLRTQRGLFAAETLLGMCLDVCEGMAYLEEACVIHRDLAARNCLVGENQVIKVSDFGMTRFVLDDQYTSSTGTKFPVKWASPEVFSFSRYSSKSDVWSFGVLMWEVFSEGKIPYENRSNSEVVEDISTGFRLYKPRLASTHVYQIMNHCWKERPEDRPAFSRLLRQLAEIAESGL
The series can be described thus: In vitro biochemical kinase assay. Particulars: ibrutinib 100 µM; vs. DMSO control.

Setting [3] is: ITK/BTK null, MTS, 72 h, mean of ≥6 replicates.
Where [4] appears, read: Homo sapiens, read-out: IC50 HCT116-p53.
[5] abbreviates: Homo sapiens, U2OS, read-out: IC50 U2OS.
Where [6] appears, read: Homo sapiens, Ramos, read-out: IC50 RAMOS.
The mark [7] stands for this setting: Homo sapiens, Jurkat, read-out: IC50 Jurkat.
The mark [8] stands for this setting: Homo sapiens, CCRF-CEM, read-out: IC50 CCRF-CEM.
[9] abbreviates: Homo sapiens, BJ, read-out: IC50 BJ.

Sequence of Recombinant BTK (Q06187 whole entry): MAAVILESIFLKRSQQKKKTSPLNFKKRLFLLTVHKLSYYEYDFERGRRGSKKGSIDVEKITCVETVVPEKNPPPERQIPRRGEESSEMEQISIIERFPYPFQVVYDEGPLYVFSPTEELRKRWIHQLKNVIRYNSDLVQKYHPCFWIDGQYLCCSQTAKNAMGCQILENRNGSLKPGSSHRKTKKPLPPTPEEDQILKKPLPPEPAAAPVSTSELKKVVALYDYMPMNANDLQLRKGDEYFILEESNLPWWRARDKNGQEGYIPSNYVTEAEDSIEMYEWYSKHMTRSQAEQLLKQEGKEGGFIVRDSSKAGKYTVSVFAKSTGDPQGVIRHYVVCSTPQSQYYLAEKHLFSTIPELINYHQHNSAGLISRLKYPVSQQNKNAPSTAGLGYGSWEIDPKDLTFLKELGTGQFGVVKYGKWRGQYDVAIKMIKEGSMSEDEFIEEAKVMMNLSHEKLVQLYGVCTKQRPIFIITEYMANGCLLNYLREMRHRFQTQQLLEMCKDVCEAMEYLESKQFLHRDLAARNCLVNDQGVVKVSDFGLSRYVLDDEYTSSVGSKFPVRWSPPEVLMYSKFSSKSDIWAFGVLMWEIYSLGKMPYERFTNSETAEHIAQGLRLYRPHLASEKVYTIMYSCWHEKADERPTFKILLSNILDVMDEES

Regarding “1-(6-(3,5-difluorophenyl)-3-oxo-2,3-dihydropyridazin-4-yl)-N-(furan-2-ylmethyl)azetidine-3-carboxamide [Compound 22]”, the pIC50 is under 4.30 in the series on A549 (setting [3]); 4.40 with HCT116 (setting [3]); 4.38 in the series with HCT116-p53 (read-out: IC50 HCT116-p53, ITK/BTK null, MTS, mean of ≥6 replicates); 4.44 in the series on U2OS (read-out: IC50 U2OS, ITK/BTK null, MTS, mean of ≥6 replicates); 4.65 with RAMOS (read-out: IC50 RAMOS, BTK positive, MTS, mean of ≥6 replicates); 4.67 in the series on K562 (BTK positive, MTS, 72 h, mean of ≥6 replicates). Moreover, the pIC50 with Jurkat (read-out: IC50 Jurkat, ITK positive, MTS, mean of ≥6 replicates) is 4.95; in the series with CCRF-CEM (read-out: IC50 CCRF-CEM, ITK positive, MTS, mean of ≥6 replicates), 4.73; with BJ (read-out: IC50 BJ, Non-cancer fibroblasts, MTS, mean of ≥6 replicates), under 4.30; with MRC-5 (Non-cancer fibroblasts, MTS, 72 h, mean of ≥6 replicates), under 4.30; at Recombinant BTK (read-out: IC50 BTK activity, ADP-Glo, 0–10 µM range) it was under 5.00. Moreover, the “BTK inhibition (in words)” value on Recombinant BTK (ADP-Glo, 0–10 µM range) is “partial BTK inhibition; also recorded: partial activity against BTK”. Further, on Recombinant BTK (at 10 µM), the “maximal inhibition of BTK” value is given as at most 50%.
As for `O=C(NCC(F)(F)F)C1CN(c2cc(-c3ccncc3)n[nH]c2=O)C1` [Compound 34, 1-(3-oxo-6-(pyridin-4-yl)-2,3-dihydropyridazin-4-yl)-N-(2,2,2-trifluoroethyl)azetidine-3-carboxamide], the pIC50 is under 4.30 with A549 (Homo sapiens, A549, 72 h); under 4.30 in the series on HCT116 (Homo sapiens, HCT-116, 72 h); under 4.30 in the series on HCT116-p53 (setting [4]); under 4.30 in the series on U2OS (setting [5]); under 4.30 in the series with RAMOS (setting [6]); under 4.30 in the series with K562 (Homo sapiens, K562, 72 h). Moreover, the pIC50 with Jurkat (setting [7]) was under 4.30; with CCRF-CEM (setting [8]) it was under 4.30; with BJ (setting [9]) it was under 4.30; in the series with MRC-5 (Homo sapiens, MRC5, 72 h) it was under 4.30; in series [1], under 4.30.
In the case of `O=C(NCC(F)(F)F)C1CN(c2cc(-c3ccccc3)n[nH]c2=O)C1` [Compound 35, 1-(3-oxo-6-phenyl-2,3-dihydropyridazin-4-yl)-N-(2,2,2-trifluoroethyl)azetidine-3-carboxamide], the pIC50 with A549 (Homo sapiens, A549, 72 h) is under 4.30; in the series with HCT116 (Homo sapiens, HCT-116, 72 h), under 4.30; with HCT116-p53 (setting [4]) it was under 4.30; in the series on U2OS (setting [5]), under 4.30; in the series with RAMOS (setting [6]), under 4.30; with K562 (Homo sapiens, K562, 72 h), under 4.30. For the same compound, the pIC50 in the series on Jurkat (setting [7]) is under 4.30; with CCRF-CEM (setting [8]), under 4.30; in the series on BJ (setting [9]) it was under 4.30; in the series on MRC-5 (Homo sapiens, MRC5, 72 h), under 4.30; in series [1], under 4.30.
With `O=C(NCC(F)(F)F)C1CN(c2cc(-c3cccc(F)c3)n[nH]c2=O)C1` [Compound 36, 1-(6-(3-fluorophenyl)-3-oxo-2,3-dihydropyridazin-4-yl)-N-(2,2,2-trifluoroethyl)azetidine-3-carboxamide], the pIC50 is under 4.30 in the series with A549 (Homo sapiens, A549, 72 h); under 4.30 in the series on HCT116 (Homo sapiens, HCT-116, 72 h); under 4.30 with HCT116-p53 (setting [4]); under 4.30 in the series on U2OS (setting [5]); under 4.30 in the series on RAMOS (setting [6]); under 4.30 in the series with K562 (Homo sapiens, K562, 72 h). The pIC50 in the series on Jurkat (setting [7]) was under 4.30; in the series on CCRF-CEM (setting [8]) it was under 4.30; in the series with BJ (setting [9]) it was under 4.30; in the series with MRC-5 (Homo sapiens, MRC5, 72 h), under 4.30; in series [1], under 4.30.
With `COc1ccc(-c2cc(N3CC(C(=O)NCC(F)(F)F)C3)c(=O)[nH]n2)cc1` [Compound 37, 1-(6-(4-methoxyphenyl)-3-oxo-2,3-dihydropyridazin-4-yl)-N-(2,2,2-trifluoroethyl)azetidine-3-carboxamide], the pIC50 in the series on A549 (Homo sapiens, A549, 72 h) is under 4.30; in the series with HCT116 (Homo sapiens, HCT-116, 72 h), under 4.30; with HCT116-p53 (setting [4]) it was under 4.30; in the series on U2OS (setting [5]), under 4.30; in the series on RAMOS (setting [6]), under 4.30; in the series on K562 (Homo sapiens, K562, 72 h), under 4.30. Also, the pIC50 in the series on Jurkat (setting [7]) was under 4.30; in the series with CCRF-CEM (setting [8]), under 4.30; in the series with BJ (setting [9]) it was under 4.30; with MRC-5 (Homo sapiens, MRC5, 72 h), under 4.30; in [1], under 4.30.
For `O=C(NCC(F)(F)F)C1CN(c2cc(-c3ccc(Cl)cc3)n[nH]c2=O)C1` [Compound 38, 1-(6-(4-chlorophenyl)-3-oxo-2,3-dihydropyridazin-4-yl)-N-(2,2,2-trifluoroethyl)azetidine-3-carboxamide], the pIC50 in the series on A549 (Homo sapiens, A549, 72 h) was under 4.30; with HCT116 (Homo sapiens, HCT-116, 72 h) it was under 4.30; in the series on HCT116-p53 (setting [4]), under 4.30; in the series on U2OS (setting [5]) it was under 4.30; in the series on RAMOS (setting [6]) it was under 4.30; with K562 (Homo sapiens, K562, 72 h) it was under 4.30. The pIC50 is 4.35 in the series on Jurkat (setting [7]); 4.52 in the series with CCRF-CEM (setting [8]); under 4.30 in the series with BJ (setting [9]); under 4.30 with MRC-5 (Homo sapiens, MRC5, 72 h). Further, in series [1], the “IC50 / cytotoxicity in fibroblast cells” value was “No significant cytotoxicity”.
With `O=C(NCC(F)(F)F)C1CN(c2cc(-c3ccc(F)cc3F)n[nH]c2=O)C1` [Compound 39, 1-(6-(2,4-difluorophenyl)-3-oxo-2,3-dihydropyridazin-4-yl)-N-(2,2,2-trifluoroethyl)azetidine-3-carboxamide], the pIC50 was under 4.30 in the series on A549 (Homo sapiens, A549, 72 h); under 4.30 in the series on HCT116 (Homo sapiens, HCT-116, 72 h); under 4.30 in the series with HCT116-p53 (setting [4]); under 4.30 with U2OS (setting [5]); under 4.30 in the series with RAMOS (setting [6]); under 4.30 in the series with K562 (Homo sapiens, K562, 72 h). The pIC50 in the series with Jurkat (setting [7]) is under 4.30; in the series on CCRF-CEM (setting [8]), 4.57; with BJ (setting [9]) it was under 4.30; in the series with MRC-5 (Homo sapiens, MRC5, 72 h) it was under 4.30. In series [1], the “IC50 / cytotoxicity in fibroblast cells” value was “No significant cytotoxicity”.
As to `O=C(c1ccc(F)cc1)C1CN(c2cc(-c3ccncc3)n[nH]c2=O)C1` [Compound 52, 4-(3-(4-fluorobenzoyl)azetidin-1-yl)-6-(pyridin-4-yl)pyridazin-3(2H)-one], the pIC50 is under 4.30 in the series on A549 (Homo sapiens, A549, 72 h); under 4.30 in the series with HCT116 (Homo sapiens, HCT-116, 72 h); under 4.30 in the series on HCT116-p53 (setting [4]); under 4.30 in the series on U2OS (setting [5]); 4.88 in the series with RAMOS (setting [6]); under 4.30 in the series on K562 (Homo sapiens, K562, 72 h). For the same compound, the pIC50 is 4.68 with Jurkat (setting [7]); under 4.30 with CCRF-CEM (setting [8]); under 4.30 in the series on BJ (setting [9]); under 4.30 in the series with MRC-5 (Homo sapiens, MRC5, 72 h). The IC50 at 72 h in series [2] (A549, HCT116, HCT116-p53 and U2OS ITK-null cancer cell lines) was over 50 µM; in series [2] (BJ and MRC-5 non-cancerous fibroblast cell lines), over 50 µM.
`C=CC(=O)N1CCC[C@@H](n2nc(-c3ccc(Oc4ccccc4)cc3)c3c(N)ncnc32)C1` [ibrutinib, reference compound]: the “inhibition of ITK activity (assay validation)” value on Recombinant ITK is given as “significant inhibition”.
